Results pooled from the literature.
Lines come from different studies, so protocols differ.
FLT3 K663Q: Receptor-type tyrosine-protein kinase FLT3 (FLT3, Homo sapiens, UniProt P36888, K663Q)
FLT3 D835Y: Receptor-type tyrosine-protein kinase FLT3 (FLT3, Homo sapiens, UniProt P36888, D835Y)
FLT3 N841I: Receptor-type tyrosine-protein kinase FLT3 (FLT3, Homo sapiens, UniProt P36888, N841I)
FLT3 R834Q: Receptor-type tyrosine-protein kinase FLT3 (FLT3, Homo sapiens, UniProt P36888, R834Q)
FLT3 autoinhibited: Receptor-type tyrosine-protein kinase FLT3, autoinhibited (FLT3, Homo sapiens, UniProt P36888)
FLT3 F691L/ITD: Receptor-type tyrosine-protein kinase FLT3 (FLT3, Homo sapiens, UniProt P36888, F691L/ITD)
FLT3 D835H: Receptor-type tyrosine-protein kinase FLT3 (FLT3, Homo sapiens, UniProt P36888, D835H)
FLT3 D835V: Receptor-type tyrosine-protein kinase FLT3 (FLT3, Homo sapiens, UniProt P36888, D835V)
FLT3: Receptor-type tyrosine-protein kinase FLT3 (FLT3, Homo sapiens, UniProt P36888)

| SMILES | target | effect on | method | concentration | remaining binding |
| --- | --- | --- | --- | --- | --- |
| O=C(NCCCN1CCOCC1)c1ccc(Nc2ncc(Cl)c(-c3ccc(Cl)s3)n2)cc1 | FLT3 K663Q | binding | competition with immobilised ligand | 1 µM | 2% |
| CN1CCN(c2ccc(Nc3nccc(-c4cccc([N+](=O)[O-])c4)n3)cc2C(F)(F)F)CC1 | FLT3 D835Y | binding | – | 10 µM | 0% |
| CNC(=O)[C@@H]1CC[C@@H](n2c(-c3ccc4cnccc4c3)nc3ccc(C(=O)NCc4cccc(C(N)=O)c4)cc32)C1 | FLT3 N841I | binding | competition with immobilised ligand | 1 µM | 100% |
| COc1ncc2cc3ccccc3nc2c1C#N | FLT3 R834Q | cell-free assay | competition with immobilised ligand | 5 µM | 92% |
| F[C@@H]1CCN(c2nccc(-c3cnn4ncccc34)n2)C1 | FLT3 R834Q | binding | – | 1 µM | 100% |
| COc1cnc(Nc2cccc(S(N)(=O)=O)c2)nc1N1CCN(c2ccccc2)C(=O)C1 | FLT3 K663Q | binding | competition with immobilised ligand | 1 µM | 87% |
| O=C(Nc1c[nH]nc1C(=O)NC1CCNCC1)c1cc(F)cc(F)c1 | FLT3 autoinhibited | binding | competition with immobilised ligand | 1 µM | 85% |
| C=CC(=O)N1CCC(C(=O)NCC(=O)N2CCN(c3nc(-c4cnc(N)nc4C(F)F)nc(N4CCOCC4)n3)CC2)CC1 | FLT3 D835Y | binding | competition with immobilised ligand | 1 µM | 99% |
| O=C(NC1CCC1)c1ccc2nc(-c3cccc(NS(=O)(=O)NCCN4CCCCC4)c3)cn2c1 | FLT3 F691L/ITD | cell-free assay | competition with immobilised ligand | 10 µM | 80% |
| CCC(=N\O)/C(C)=C/c1ccc(F)cc1 | FLT3 autoinhibited | cell-free assay | competition with immobilised ligand | 1 µM | 86% |
| O=C(c1ccc(Nc2ncc(Cl)c(-c3ccc(Cl)s3)n2)cc1)N1CCC(N2CCCC2)CC1 | FLT3 D835H | binding | competition with immobilised ligand | 1 µM | 2.3% |
| c1cncc(-c2cccc(Nc3nccc(NC4CCCCC4)n3)c2)c1 | FLT3 D835Y | binding | competition with immobilised ligand | 10 µM | 1.4% |
| Nc1ncc2c(n1)-c1c([nH]c3ccc(C#CC4CC4)cc13)CCCC2 | FLT3 K663Q | binding | competition with immobilised ligand | 1 µM | 77% |
| O=C(Nc1ccc(Oc2ccc(F)cc2)cc1)N1CCc2ncccc2[C@H]1c1ccc(F)cc1 | FLT3 autoinhibited | cell-free assay | competition with immobilised ligand | 1 µM | 100% |
| O=C(c1ccc(Nc2nccc(-c3cc4ccccc4s3)n2)cc1)N1CCC(N2CCCC2)CC1 | FLT3 D835V | binding | competition with immobilised ligand | 1 µM | 3.1% |
| CC1=C(C#N)C(c2ccc3c(c2)c(NC(=O)c2ccccc2C)nn3C)C(C#N)=C(C)N1 | FLT3 N841I | cell-free assay | competition with immobilised ligand | 1 µM | 74% |
| Cc1cnc(Nc2ccc(C(=O)N3CCC(N4CCCC4)CC3)cc2)nc1-c1cc2ccccc2s1 | FLT3 F691L/ITD | binding | competition with immobilised ligand | 1 µM | 18% |
| O=C(NCCCC1CCCCC1)c1ccc(CNC(=O)c2cnn(-c3ccccc3)c2C(F)(F)F)cc1 | Receptor-type tyrosine-protein kinase FLT3 (FLT3, Homo sapiens, UniProt P36888, D835V/ITD) | cell-free assay | competition with immobilised ligand | 0.1 µM | 100% |

| SMILES | target | effect on | method | concentration | remaining binding |
| --- | --- | --- | --- | --- | --- |
| CN(C)c1nccc(-c2cnc3ncccn23)n1 | FLT3 D835V | binding | – | 1 µM | 68% |
| O=C(NCCCN1CCOCC1)c1ccc(Nc2nccc(-c3cc4ccccc4s3)n2)cc1 | FLT3 K663Q | binding | competition with immobilised ligand | 1 µM | 35% |
| C[C@@H]1CN(c2ccc3ncc(-c4ccc5[nH]nc(C6CC6)c5c4)n3n2)C[C@H](C)O1 | FLT3 | binding | competition with immobilised ligand | 50 nM | 31% |
| N[C@H]1CCN(c2nccc(-c3cnn4ncccc34)n2)C1 | FLT3 D835V | binding | – | 1 µM | 61% |
| CCN1CCN(Cc2ccc(C(=O)Nc3ccc(C)c(Oc4ccc5c(c4)CC(=O)N5)c3)cc2C(F)(F)F)CC1 | FLT3 autoinhibited | binding | competition with immobilised ligand | 1 µM | 100% |
| NS(=O)(=O)c1cc(NC(=O)C2(c3ccccc3Cl)CC2)ccc1Oc1cccc(Cl)c1 | FLT3 F691L/ITD | cell-free assay | competition with immobilised ligand | 1 µM | 100% |
| C[C@H]1CCN(c2nccc(-c3cnn4ncccc34)n2)C1 | FLT3 | binding | – | 1 µM | 81% |
| NS(=O)(=O)c1cc(NC(=O)Cc2ccccc2)ccc1Oc1cccc(Cl)c1 | FLT3 K663Q | cell-free assay | competition with immobilised ligand | 1 µM | 99% |
| CC1CCCN1c1nccc(-c2cnn3ncccc23)n1 (centres unmarked) | FLT3 | binding | – | 1 µM | 100% |
| CN1CCN(c2ccc(Nc3nccc(-c4ccccc4)n3)cc2C(F)(F)F)CC1 | FLT3 N841I | binding | – | 10 µM | 3.5% |
| O=C(NCc1ncc(C(F)(F)F)cc1Cl)c1ccc2c(c1)C1(CCS(=O)(=O)CC1)[C@H](C1CC1)N2S(=O)(=O)c1ccc(F)cc1 | FLT3 R834Q | cell-free assay | competition with immobilised ligand | 1 µM | 90% |
| COc1ccnn2ncc(-c3ccnc(N(C)C)n3)c12 | FLT3 K663Q | binding | – | 1 µM | 100% |
| COc1cnc(Nc2cccc(S(N)(=O)=O)c2)nc1N1CCN(c2ccccc2)CC1 | FLT3 | binding | competition with immobilised ligand | 1 µM | 36% |
| O=C(NCC1CCOCC1)c1n[nH]cc1NC(=O)c1c(F)cccc1F | FLT3 D835H | binding | competition with immobilised ligand | 1 µM | 98% |
| Cc1noc([C@H]2C[C@@H](c3ccc(C(F)(F)F)cc3)CN(C(=O)N3CCS(=O)(=O)C3)C2)n1 | FLT3 autoinhibited | cell-free assay | competition with immobilised ligand | 1 µM | 100% |
| CN(c1nccc(-c2cnn3ncccc23)n1)C1CC1 | FLT3 R834Q | binding | – | 1 µM | 100% |
| C[C@@H](c1ccc(-n2cnc3c(N)ncnc32)cc1)N1CCc2nn(C)c(Cc3ccccc3)c2C1=O | FLT3 K663Q | binding | competition with immobilised ligand | 0.1 µM | 77% |
